# From ChEMBL document CHEMBL3769301, “Novel cis-selective and non-epimerisable C3 hydroxy azapodophyllotoxins targeting microtubules in cancer cells” (Eur J Med Chem, 2016)
# Activity calls are given as the source filed them. No cut-off for these calls is given here.
# Columns and labels:
# Format in all cases: cell-based
# MCF7 [1] = test: Induction of microtubule cytoskeleton destabilization in human MCF7 cells assessed as uncongressed/misaligned chromosomes at 250 nM after 6 hrs by Hoechst 33342 staining-based confocal fluorescence microscopy
# In short: (§1)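 MCF-7 cells in RPMI 1640 with 10% FBS were grown on glass coverslips for 42 h to 70–80% confluency. They were exposed to 250 nM compound or 0.01% DMSO for 6 h, then fixed in methanol at −20 °C for 10 min. Staining used anti-α-tubulin (1:2000) with Alexa488 secondary (1:400) and Hoechst 33342 (1 μg/ml), imaged by confocal microscopy (63x oil). There were three independent experiments, each in duplicate.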
# MCF7 [2] = test: Induction of microtubule cytoskeleton destabilization in human MCF7 cells assessed as nuclear atypia at 250 nM after 6 hrs by Hoechst 33342 staining-based confocal fluorescence microscopy; in short: as §1
# MCF7 [3] = test: Inhibition of microtubule cytoskeleton polymerization in human MCF7 cells assessed as repolymerization at 250 nM pretreated for 6 hrs followed by incubation for 30 mins on ice then rewarmed to 37 degC for 30 mins by Hoechst 33342 staining-based confocal fluorescence microscopy
# In short: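 Pre-treatment: MCF-7 cells on coverslips were exposed to 250 nM compound or 0.01% DMSO for 6 h, then held at 4 °C on ice for 30 min. One set was fixed after cold depolymerisation; the others were returned to 37 °C/5% CO2 for 30 min to repolymerise. Cells were fixed in −20 °C methanol, stained for α-tubulin and Hoechst, and imaged by confocal microscopy. There were three independent experiments.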
# MCF7 [4] = test: Induction of microtubule cytoskeleton destabilization in human MCF7 cells assessed as abberation in spindle morphology and polarity at 250 nM after 6 hrs by Hoechst 33342 staining-based confocal fluorescence microscopy; in short: as §1
# MCF7 [5] = test: Induction of microtubule cytoskeleton destabilization in human MCF7 cells assessed as pyknosis at 250 nM after 6 hrs by Hoechst 33342 staining-based confocal fluorescence microscopy; in short: as §1
# MCF7 [6] = test: Inhibition of microtubule cytoskeleton polymerization in human MCF7 cells assessed as repolymerization at 250 nM cells preincubated on ice followed rewarmed to 37 degC in presence of compound for 30 mins by Hoechst 33342 staining-based confocal fluorescence microscopy
# In short: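 No pre-treatment: after 42 h on coverslips, MCF-7 cells were held on ice for 30 min to depolymerise microtubules. A cold control set was fixed at once; the rest were rewarmed for 30 min at 37 °C/5% CO2 with 250 nM compound or 0.01% DMSO. All were fixed in methanol at −20 °C, stained for α-tubulin and Hoechst, and examined by confocal imaging. There were three independent experiments.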
# MCF7 [7] = test: Induction of microtubule cytoskeleton destabilization in human MCF7 cells assessed as shorter and more disorderd microtubule at 250 nM after 6 hrs by Hoechst 33342 staining-based confocal fluorescence microscopy; in short: as §1
# MCF7 [8] = test: Induction of microtubule cytoskeleton destabilization in human MCF7 cells assessed as accumulation of binucleate cells at 250 nM after 6 hrs by Hoechst 33342 staining-based confocal fluorescence microscopy; in short: as §1
Structure (SMILES),Activity (MCF7 [1]),Activity (MCF7 [2]),inhibition (MCF7 [3]),Activity (MCF7 [4]),Activity (MCF7 [5]),inhibition (MCF7 [6]),Activity (MCF7 [7]),Activity (MCF7 [8])
O=C1OC[C@]2(O)Nc3c(c4cccnc4c4ncccc34)[C@@H](c3ccccc3OC(F)(F)F)[C@H]12 (mixture of isomers),Active,Active,inactive,Active,Active,inactive,Active,Active
COc1cc([C@@H]2c3cc4c(cc3[C@H](O)[C@H]3COC(=O)[C@H]23)OCO4)cc(OC)c1OC,–,Active,–,–,Active,–,–,–
O=C1OC[C@]2(O)Nc3c(c4cccnc4c4ncccc34)[C@@H](c3ccccc3C(F)(F)F)[C@@H]12 (mixture of isomers),Active,Active,inactive,Active,Active,inactive,Active,Active
